Assay results pooled from the literature.
Target: Tyrosine-protein kinase FRK (FRK, Homo sapiens, UniProt P42685)

| Structure (SMILES) | read-out | action | technique | concentration | measurement | value |
| --- | --- | --- | --- | --- | --- | --- |
| CC(=O)Nc1c(C(C)=O)c(=O)n(C)c2nc(-c3ccc(Cl)cc3Cl)c(-c3ccc(Cl)cc3)cc12 | cell-free assay |  | competition with immobilised ligand | 1 µM | remaining binding | 100% |
| CCN(CC)CCNC(=O)c1c(C)[nH]c(/C=C2\C(=O)Nc3ccc(F)cc32)c1C | enzyme activity | inhibitor |  | 10 µM | inhibition | 93% |
| CCOCCn1cc(C(=O)Nc2ccc(-n3nc(-c4cccnc4)cc3C(F)(F)F)cn2)ccc1=O | cell-free assay |  | competition with immobilised ligand | 1 µM | remaining binding | 100% |
| Cc1ccc(C(=O)NCc2ccsc2)cc1C#Cc1cn(C(C)C)c2ncnc(N)c12 | enzyme activity | inhibitor |  | 1 µM | activity vs control | 2% |
| O=C(Nc1cnn(-c2csc(C(=O)NC3COC3)c2)c1)Nc1c(F)cccc1Cl | enzyme activity | inhibitor |  | 5 µM | remaining activity | 95.6% |
| O=C1CCc2cc(Nc3cc(OC4CCOCC4)c([N+](=O)[O-])cc3Cl)ccc2N1 | cell-free assay |  | competition with immobilised ligand | 1 µM | remaining binding | 73% |
| CC(C)(C)c1nc2c(s1)c1nc(N)ncc1c1ccc(NS(=O)(=O)c3c(F)cccc3F)c(F)c12 | enzyme activity | inhibitor | radiometric | 1 µM | remaining activity | 103% |
| CCN(CC)CCNC(=O)c1c(C)[nH]c(/C=C2\C(=O)Nc3ccc(Cl)cc32)c1C | enzyme activity | inhibitor |  | 0.5 µM | remaining activity | 59.3% |
| COc1cc(-c2cn(C3CCc4c(F)cccc4N(CC(F)(F)F)C3=O)nn2)ccc1-n1cnc(C)c1 (stereo not shown) | cell-free assay |  | competition with immobilised ligand | 1 µM | remaining binding | 100% |
| N#CCCc1ccc2c(c1)-c1[nH]c3ccc([N+](=O)[O-])cc3c1CC(=O)N2 | cell-free assay |  |  | 0.5 µM | remaining signal | 92.7% |
| c1nc2c(Nc3ccc4c(c3)OCCO4)nc(Nc3ccc4c(c3)OCCO4)nc2[nH]1 | enzyme activity | inhibitor |  | 10 µM | activity vs control | 22% |
| CC(C)(O)[C@H]1CC[C@H](Nc2ccc3ncc(-c4cccc(C(F)(F)F)c4)n3n2)CC1 | enzyme activity | inhibitor |  | 1 µM | remaining activity | 57.7% |
| C[C@@H]1CN(c2cc(-c3n[nH]c4ccc(OC5(C)CC5)cc34)ncn2)C[C@H](C)O1 | cell-free assay |  | competition with immobilised ligand | 0.1 µM | remaining binding | 100% |
| COc1cc2ncnc(Nc3ccc(Oc4ccccc4)c(C)c3C)c2cc1OC | enzyme activity | inhibitor |  | 1 µM | inhibition | 20% |
| Cc1ccc(Nc2nccc(N(C)c3ccc4c(C)n(C)nc4c3)n2)cc1S(N)(=O)=O | cell-free assay |  |  | 0.5 µM | remaining signal | 58.1% |
| COc1cc2nccc(Oc3ccc(NC(=O)c4c5n(n(-c6ccc(F)cc6)c4=O)CCCC5)cc3)c2cc1OC | enzyme activity | inhibitor |  | 0.1 µM | inhibition | 86% |
| COc1cc(Cl)c(C(=O)N[C@@H](CN[C@H]2CC[C@@H](N)CC2)Cc2ccc(C#N)cc2)cc1-c1ccc(CN[C@H](C)c2ccc(C)cc2)o1 | enzyme activity | inhibitor |  | 1 µM | remaining activity | 99% |
| Cc1nc(N2CC[C@@H](O)C2)ncc1-c1cc(C(F)(F)F)cc2[nH]ncc12 | cell-free assay |  | competition with immobilised ligand | 1 µM | remaining binding | 98% |
| CCN(CC)c1ccc(C2=NNC(=O)CC2C)cc1[N+](=O)[O-] (stereo not shown) | enzyme activity | inhibitor |  | 10 µM | remaining activity | 83% |
| CC/C(=N\NC(=O)NCc1cccc(O)c1)c1ccc(O)c(C)c1O | enzyme activity | inhibitor |  | 0.1 µM | inhibition | 0.5% |
| CCCOc1ccc([C@@H]2[C@@H](C(=O)O)[C@H](c3ccc4c(c3)OCO4)CN2CC(=O)Nc2c(CC)cccc2CC)cc1 | cell-free assay |  | competition with immobilised ligand | 1 µM | remaining binding | 89% |
| O=c1c2ccccc2[nH]c(=S)n1CCN1CCC(=C(c2ccc(F)cc2)c2ccc(F)cc2)CC1 | enzyme activity | inhibitor |  | 0.5 µM | remaining activity | 100% |
